# The source made the active and inactive calls. The calls are words filed in the database; no cut-off is given here.
# What was measured:
# [1] = Half life in rat at 1 mg/kg, iv; format: ADME, organism-based; details: in vivo
# [2] = Toxicity in orthotopic BALB/c mouse co-inoculated with mouse 4T1 […] cells assessed as weight loss at 10 mg/kg, iv administered on day 1,4 and 7 post inoculation; format: organism-based; details: in vivo, 168 h, time 7 day
# Outline: (§1)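 BALB/c mice received 5 × 10⁵ 4T1 cells into the breast fat pad (orthotopic), with n = 5. Dosing began when tumours reached about 50−100 mm³: 10 mg/kg iv on days 1, 4 and 7, against a vehicle group. Body weight and tumour volume were recorded twice weekly, with tolerance and survival followed after each injection.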
# [3] = Observed clearance in rat at 1 mg/kg, iv; format: ADME, organism-based; details: in vivo
# [4] = molecular target: T1, Stimulator of interferon genes protein (Mus musculus, UniProt Q3TBT3); assay: Activation of mouse STING expressed in RAW-Lucia ISG cells incubated for 24 hrs by secreted luciferase reporter gene assay
# T1 sequence (Q3TBT3 whole entry): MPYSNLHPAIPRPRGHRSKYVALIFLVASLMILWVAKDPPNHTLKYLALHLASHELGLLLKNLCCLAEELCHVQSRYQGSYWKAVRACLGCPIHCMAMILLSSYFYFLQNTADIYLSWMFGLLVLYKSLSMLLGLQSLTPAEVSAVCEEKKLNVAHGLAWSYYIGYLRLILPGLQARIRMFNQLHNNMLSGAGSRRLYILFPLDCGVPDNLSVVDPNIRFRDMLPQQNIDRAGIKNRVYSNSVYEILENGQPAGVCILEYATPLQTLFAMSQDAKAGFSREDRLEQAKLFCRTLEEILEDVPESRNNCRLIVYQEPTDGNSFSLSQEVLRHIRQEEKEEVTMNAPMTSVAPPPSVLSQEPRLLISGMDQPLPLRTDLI
# [5] = Observed AUCinfinity in rat at 1 mg/kg, iv; format: ADME, organism-based; parameters: time infinity, route intravenous, dose 1 mg/kg; details: in vivo
# [6] = Toxicity in orthotopic BALB/c mouse co-inoculated with mouse 4T1 […] cells assessed as drug tolerance at 10 mg/kg, iv administered on day 1,4 and 7 post inoculation; format: organism-based; details: in vivo, 168 h, time 7 day; outline: as §1
# [7] = Observed MRT infinity in rat at 1 mg/kg, iv; format: ADME, organism-based; details: in vivo
# [8] = molecular target: T2, Stimulator of interferon genes protein (Homo sapiens, UniProt Q86WV6); assay: Activation of human STING expressed in THP1-Dual cells incubated for 24 hrs by secreted luciferase reporter gene assay
# T2 sequence (Q86WV6 whole entry): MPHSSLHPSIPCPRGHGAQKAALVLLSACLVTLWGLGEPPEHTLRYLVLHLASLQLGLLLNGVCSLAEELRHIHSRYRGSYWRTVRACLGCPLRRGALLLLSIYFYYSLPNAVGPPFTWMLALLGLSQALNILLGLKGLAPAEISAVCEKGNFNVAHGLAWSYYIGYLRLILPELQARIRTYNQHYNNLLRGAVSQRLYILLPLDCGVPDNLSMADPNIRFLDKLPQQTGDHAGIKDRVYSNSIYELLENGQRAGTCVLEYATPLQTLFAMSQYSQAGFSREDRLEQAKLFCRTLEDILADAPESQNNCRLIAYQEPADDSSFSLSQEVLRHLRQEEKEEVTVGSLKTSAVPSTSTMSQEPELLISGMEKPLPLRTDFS
# [9] = Observed volume of distribution at steady state in rat at 1 mg/kg, iv; format: ADME, organism-based; details: in vivo, read-out: Vdss
# [10] = molecular target: T2, Stimulator of interferon genes protein; assay: Binding affinity to 6His-tagged human STING measured after 3 hrs by HTRF assay
# [11] = AUClast in rat at 1 mg/kg, iv; format: ADME, organism-based; parameters: time 0 - last, route intravenous, dose 1 mg/kg; details: in vivo
# [12] = molecular target: T3, Stimulator of interferon genes protein (Mus musculus) (UniProt Q3TBT3); assay: Activation of mouse STING expressed in RAW-Lucia ISG cells at 50 uM incubated for 24 hrs by QUANTI-Luc luciferase reporter gene assay relative to control; details: filed as activator
# T3 sequence (whole entry): T1 sequence (Q3TBT3 whole entry)
# CT26 = assay: Antitumor activity against mouse CT26 cells inoculated in BALB/c mouse assessed as inhibition of tumor growth at 500 ug, IT(Intratumoral) administered on day 1,4 and 7 post inoculation; format: functional; details: dose 500.0 µg, time 7.0 day
# Outline: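 BALB/c mice with subcutaneous CT26 tumors (5 × 10⁵ cells, right armpit; n = 6) given 500 μg intratumorally on days 1, 4 and 7 at about 50–100 mm³. Tumor volume ((a × b²)/2) and body weight measured twice weekly.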
# [13] = molecular target: T2, Stimulator of interferon genes protein; assay: Activation of STING in human THP1-Dual cells assessed as increase in IP-10 secretion at 0.01 to 10 uM measured after 24 hrs by ELISA; format: cell-based; details: filed as activator, dose 0.01-10 µM
# Outline: (§2)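 THP1-Dual cells seeded at 10⁵ cells/well and treated for 24 h. Human IP-10 and IFN-β in supernatant quantified by ELISA kits. Concentration (pg/mL) derived from a standard curve.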
# THP1-Dual KO-STING = assay: Effect on ISG expression in human THP1-Dual KO-STING cells at 10 uM measured after 24 hrs; format: functional, cell-based
# Outline: (§3)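 Reporter cells (1 × 10⁵ cells/well) exposed to compound for 24 h at 37 °C in 5% CO₂. Secreted luciferase ISG reporter in 20 μL supernatant read by luminescence with QUANTI-Luc reagent. Activity expressed as fold change versus control.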
# Homo sapiens [14] = organism: Homo sapiens; assay: Binding affinity to human STING 293Q mutant assessed as thermal stability by measuring melting temperature […] differential scanning fluorimetry (reference value: 46.25 degreeC); details: filed as activator
# Outline: (§4)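 Thermal shift by DSF: 5 μM STING protein, 50 μM compound and 10× SYPRO Orange in 10 mM HEPES pH 7.5, 150 mM NaCl. Samples heated from 30 to 80 °C at 0.5 °C/min. Tm taken as the temperature of median fluorescence between onset and maximum; n = 3.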
# RAW-Lucia ISG-KO-STING = assay: Effect on ISG expression in mouse RAW-Lucia ISG-KO-STING cells at 0.005 to 10 uM measured after 24 hrs; format: functional, cell-based; details: dose 0.005-10 µM; outline: as §3
# [15] = system: Stimulator of interferon genes protein (Homo sapiens), Q86WV6 [R71H,G230A,R293Q]; assay: Binding affinity to human STING HAQ mutant assessed as thermal stability by measuring melting temperature […] differential scanning fluorimetry (reference value: 37.25 degreeC); details: filed as activator; outline: as §4
# Stimulator of interferon genes protein (Homo sapiens), Q86WV6 [R71H,G230A,R293Q], sequence (Q86WV6 whole entry R71H/G230A/R293Q): as the sequence (Q86WV6 whole entry) above, with R71H, G230A, R293Q counted along it
# [16] = system: Stimulator of interferon genes protein (Homo sapiens), Q86WV6 [UNDEFINED MUTATION]; assay: Activation of STING H232 in human 293-Dual hSTING-R232 cells assessed as induction of ISG signaling measured after 24 hrs; format: cell-based; details: filed as activator, dose 0.005-10 µM; outline: as §3
# Stimulator of interferon genes protein (Homo sapiens), Q86WV6 [UNDEFINED MUTATION], sequence (Q86WV6 whole entry, looked up, change not shown): as the sequence (Q86WV6 whole entry) above
# [17] = system: Stimulator of interferon genes protein (Homo sapiens), Q86WV6 [UNDEFINED MUTATION]; assay: Binding affinity to human STING R232 mutant assessed as thermal stability by measuring melting temperature […] differential scanning fluorimetry (reference value: 38.75 degreeC); details: filed as activator; outline: as §4
# Homo sapiens [18] = organism: Homo sapiens; assay: Binding affinity to human STING H232 mutant assessed as thermal stability by measuring melting temperature […] differential scanning fluorimetry (reference value: 39.5 degreeC); details: filed as activator; outline: as §4
# [19] = molecular target: T2, Stimulator of interferon genes protein; assay: Activation of human STING (139 to 379 residues) expressed in THP1-Blue ISG cells at 10 uM incubated for 24 hrs by quanti-blue SEAP reporter gene assay relative to control; format: cell-based; details: filed as activator
# Outline: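 THP1-Blue-ISG cells (1 × 10⁵/well) treated for 24 h; single-concentration screen at 10 μM. SEAP ISG reporter in 20 μL supernatant read with QUANTI-Blue at 650 nm. Activation given as fold over control, averaging at least two experiments.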
# 4T1 = assay: Antitumor activity against mouse 4T1 cells and CT26 cells co-inoculated in orthotopic BALB/c mouse assessed as supression of tumor growth at 10 mg/kg, iv administered on day 1,4 and 7 post inoculation; format: functional, organism-based; details: time 7.0 day, in the assay text read “4T1 cells inoculated” for “4T1 cells and CT26 cells co-inoculated”
# Outline: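 BALB/c mice bearing orthotopic 4T1 tumors (5 × 10⁵ cells in the breast fat pad; n = 5) dosed iv at 10 mg/kg on days 1, 4 and 7 once tumors reached about 50–100 mm³. Tumor volume calculated as (a × b²)/2 and, with body weight, measured twice weekly.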
# Mus musculus = organism: Mus musculus; assay: Binding affinity to mouse STING mR231 mutant assessed as thermal stability by measuring melting temperature […] differential scanning fluorimetry (reference value: 42 degreeC); details: filed as activator; outline: as §4
# [20] = molecular target: T2, Stimulator of interferon genes protein; assay: Activation of STING in human THP1-Dual cells assessed as induction of NF-KB signaling measured after 24 hrs by Quanti-Blue reagent based assay; format: cell-based; details: filed as activator, dose 0.005-10 µM
# Outline: (§5)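 THP1-Dual cells (1 × 10⁵/well) treated for 24 h. Supernatant (20 μL) incubated 1 h at 37 °C with QUANTI-Blue, then absorbance read at 650 nm. Fold change calculated relative to vehicle control.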
# [21] = molecular target: T2, Stimulator of interferon genes protein; assay: Activation of STING in human THP1-Dual cells assessed as induction of ISG signaling measured after 24 hrs by Quanti-Blue reagent based assay; format: cell-based; details: filed as activator, dose 0.005-10 µM; outline: as §5
# [22] = molecular target: T2, Stimulator of interferon genes protein; assay: Activation of STING in human THP1-Dual cells assessed as increase in IFNbeta secretion at 10 uM measured after 24 hrs by ELISA; format: cell-based; details: filed as activator; outline: as §2
# [23] = molecular target: T2, Stimulator of interferon genes protein; assay: Activation of STING in human THP1-Dual cells assessed as increase in TBK1/IRF3 phosphorylation measured after 4 hrs by Western blot analysis; format: cell-based; details: filed as activator, dose 3.3-30 µM
# Outline: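 THP1-Dual cells (8 × 10⁵/well) treated at 3.3, 10 and 30 μM for 4 h, then lysed in SDS sample buffer and boiled. Lysates run on 10% SDS-PAGE and transferred to nitrocellulose. Blots probed for TBK1, phospho-TBK1 Ser172, IRF3, phospho-IRF3 Ser396 and GAPDH, with HRP secondaries and ECL detection.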
# 293-Dual hSTING-H232 = assay: Activation of STING H232 in human 293-Dual hSTING-H232 cells assessed as induction of ISG signaling measured after 24 hrs; format: cell-based; details: filed as activator, dose 0.005-10 µM; outline: as §3
# [24] = molecular target: T2, Stimulator of interferon genes protein; assay: Inhibition of [3H]-cGAMP binding to STING (unknown origin)
compound,measurement,setting,value
CCn1nc(C)cc1C(=O)/N=c1\[nH]c2cc(-c3ncn[nH]3)cc(OC)c2n1C/C=C/Cn1/c(=N/C(=O)c2cc(C)nn2CC)[nH]c2cc(C(N)=O)cc(OCCCN3CCOCC3)c21 [listing 1 of 2 here],half-life,[1],41.8 min
same,Activity,[2],Toxic
same,clearance,[3],23.9 mL/min/kg
same,EC50,[4],39.5 µM
same,AUC(0-inf),[5],705 ng·h/mL
same,Activity,[6],Non-Toxic
same,MRT inf,[7],30.2 min
same,EC50,[8],0.24 µM
same,Vd,[9],0.722 L/kg
same,EC50,[10],0.0062 µM
same,AUC(0-t),[11],678 ng·h/mL
CCn1nc(C)cc1C(=O)/N=c1\[nH]c2cc(-c3ncn[nH]3)cc(OC)c2n1C/C=C/Cn1/c(=N/C(=O)c2cc(C)nn2CC)[nH]c2cc(C(N)=O)cc(OCCCN3CCOCC3)c21 [listing 2 of 2 here],fold change (FC),[12],3.2
same,inhibition,CT26,Active
same,Activity,[13],Active
same,Activity,THP1-Dual KO-STING,inactive
same,Tm,Homo sapiens [14],46.8 °C
same,Activity,RAW-Lucia ISG-KO-STING,inactive
same,Tm,[15],45.8 °C
same,Activity,[16],Dose-Dependent Effect
same,Tm,[17],45.5 °C
same,Tm,Homo sapiens [18],46.8 °C
same,fold change (FC),[19],19.2
same,inhibition,4T1,Active
same,Tm,Mus musculus,52.8 °C
same,Activity,[20],Dose-Dependent Effect
same,Activity,[21],Dose-Dependent Effect
same,Activity,[22],Active
same,Activity,[23],Dose-Dependent Effect
same,Activity,293-Dual hSTING-H232,Dose-Dependent Effect
CCn1nc(C)cc1C(=O)/N=c1\[nH]c2cc(C(=O)O)ccc2n1C[C@@H](O)c1ccccc1,IC50,[24],14 µM

# From ChEMBL document CHEMBL4808161, “Structure-Activity Relationship Study of Amidobenzimidazole Analogues Leading to Potent and Systemically Administrable Stimulator of Interferon Gene (STING) Agonists” (J Med Chem, 2021)
